# Assay results reported in ChEMBL document CHEMBL1133094 (J Med Chem, 2000).
# Tests used:
# D(1A) dopamine receptor = D(1A) dopamine receptor (Rattus norvegicus, UniProt P18901); assay: Binding Affinity was determined against Dopamine receptor D1 in rat striatal membranes using [3H]- SCH 23390 radioligand.; format: cell membranes, Striatum, Membrane
# How it was run: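 Competition binding with rat striatal membranes as tissue source, reported as pKi. The labelled site is the D1-like family (D1 and D5 subtypes), not D1 alone. All compounds were tested as racemates.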
# D(2) dopamine receptor = D(2) dopamine receptor (Rattus norvegicus, UniProt P61169); assay: Binding Affinity was determined against Dopamine receptor D2 in rat striatal membranes using [3H]- spiperone radioligand.; format: cell membranes, Striatum, Membrane
# Chain of D(2) dopamine receptor (P61169 whole entry): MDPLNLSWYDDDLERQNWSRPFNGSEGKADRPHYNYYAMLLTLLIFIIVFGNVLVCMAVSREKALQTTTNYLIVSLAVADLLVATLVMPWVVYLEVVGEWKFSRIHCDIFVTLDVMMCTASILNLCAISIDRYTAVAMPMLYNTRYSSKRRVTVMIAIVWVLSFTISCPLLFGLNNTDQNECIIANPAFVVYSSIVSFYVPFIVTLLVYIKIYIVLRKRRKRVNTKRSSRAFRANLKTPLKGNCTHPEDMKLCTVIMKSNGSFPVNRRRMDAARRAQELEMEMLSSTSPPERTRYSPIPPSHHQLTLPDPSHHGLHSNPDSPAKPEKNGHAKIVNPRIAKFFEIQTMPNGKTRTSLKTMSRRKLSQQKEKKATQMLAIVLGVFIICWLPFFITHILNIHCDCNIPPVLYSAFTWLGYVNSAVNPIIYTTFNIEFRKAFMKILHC
# Chain of D(1A) dopamine receptor (P18901 whole entry): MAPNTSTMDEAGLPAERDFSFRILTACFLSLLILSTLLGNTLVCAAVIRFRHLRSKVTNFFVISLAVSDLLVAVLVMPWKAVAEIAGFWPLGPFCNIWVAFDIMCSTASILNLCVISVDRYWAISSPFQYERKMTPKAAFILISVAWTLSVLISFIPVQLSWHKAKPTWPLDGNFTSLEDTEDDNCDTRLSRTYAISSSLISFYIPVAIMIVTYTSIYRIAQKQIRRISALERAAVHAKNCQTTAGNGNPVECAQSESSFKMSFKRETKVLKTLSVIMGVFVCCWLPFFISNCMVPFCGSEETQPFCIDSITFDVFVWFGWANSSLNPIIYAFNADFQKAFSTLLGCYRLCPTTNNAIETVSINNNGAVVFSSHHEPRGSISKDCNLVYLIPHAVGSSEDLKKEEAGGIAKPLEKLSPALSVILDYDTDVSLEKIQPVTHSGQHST
SMILES,Ki (D(1A) dopamine receptor),Ki (D(2) dopamine receptor)
CCCN1CCc2c(Br)ccc(O)c2C1Cc1cc(OC)ccc1Br (centres undefined),7.41 µM,> 10 µM
COc1ccc(Br)c(CC2c3c(O)ccc(Br)c3CCN2C)c1 (centres undefined),0.389 µM,> 10 µM
CCN1CCc2cccc3c2C1Cc1cc(O)ccc1O3 (centres undefined),6.76 µM,> 10 µM
COc1cc2c3c(c1)Oc1ccccc1CC3N(C)CC2 (centres undefined),4.27 µM,9.33 µM
CCN1CCc2cc(OC)cc3c2C1Cc1ccccc1O3 (centres undefined),> 10 µM,8.51 µM
CCCN1CCc2cc(O)cc3c2C1Cc1ccccc1O3 (centres undefined),> 10 µM,> 10 µM
CN1CCc2cc(O)cc3c2C1Cc1ccccc1O3 (centres undefined),2.88 µM,0.275 µM
CCN1CCc2c(Br)ccc(O)c2C1Cc1cc(OC)ccc1Br (centres undefined),1.55 µM,> 10 µM
CN1CCc2cccc3c2C1Cc1cc(O)ccc1O3 (centres undefined),4.79 µM,0.724 µM
COc1ccc2c(c1)CC1c3c(ccc(Br)c3CCN1C)O2 (centres undefined),7.59 µM,0.851 µM
COc1ccc2c(c1)CC1c3c(cccc3O2)CCN1C (centres undefined),5.25 µM,1.23 µM
COc1cc(Br)c2c(c1)CCN(C)C2Cc1ccccc1O (centres undefined),11.7 µM,7.08 µM
CCCN1CCc2cccc3c2C1Cc1cc(O)ccc1O3 (centres undefined),> 10 µM,> 10 µM
CCCN1CCc2cc(OC)cc3c2C1Cc1ccccc1O3 (centres undefined),> 10 µM,3.47 µM
CCN1CCc2cc(OC)cc(Br)c2C1Cc1ccccc1O (centres undefined),3.02 µM,3.09 µM
CCN1CCc2cccc3c2C1Cc1cc(OC)ccc1O3 (centres undefined),> 10 µM,1.86 µM
CCCN1CCc2c(Br)ccc3c2C1Cc1cc(OC)ccc1O3 (centres undefined),2.45 µM,> 10 µM
CCCN1CCc2cccc3c2C1Cc1cc(OC)ccc1O3 (centres undefined),3.89 µM,> 10 µM
COc1cc(Br)cc2c1C(Cc1ccccc1O)N(C)CC2 (centres undefined),1.7 µM,1.82 µM
CCN1CCc2cc(Br)cc(OC)c2C1Cc1ccccc1O (centres undefined),5.62 µM,2.19 µM
CCN1CCc2c(Br)ccc3c2C1Cc1cc(OC)ccc1O3 (centres undefined),3.47 µM,> 10 µM
CCN1CCc2cc(O)cc3c2C1Cc1ccccc1O3 (centres undefined),3.47 µM,6.46 µM
